According to ChEMBL document CHEMBL2413042, “Design, synthesis and evaluation of dialkyl 4-(benzo[d][1,3]dioxol-6-yl)-1,4-dihydro-2,6-dimethyl-1-substituted pyridine-3,5-dicarboxylates as potential anticonvulsants and their molecular properties prediction” (Eur J Med Chem, 2013):
Values after ≈ are worked out from the molar mass of the structure shown. Active and inactive are the calls of the source. The rule behind the calls is not given here.

Experiments:
Rattus norvegicus [1] = assay: Anticonvulsant activity in Wistar albino rat assessed as protection against maximum electric shock-induced hind limb tonic extension at 30 mg/kg, po administered 1 hr followed by maximum electric shock induction relative to control; format: functional, Hindlimb
Summary of the method: (§1)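 Male Wistar albino rats, six per group, were given test compound orally as a suspension in 0.5% sodium carboxymethylcellulose. Controls received vehicle; phenytoin 30 mg/kg was given orally. One hour after dosing, 150 mA was applied for 0.2 sec through corneal electrodes. Duration of hind limb tonic extension was recorded. Values are mean±SEM; ANOVA with Dunnett's test vs control.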

Rattus norvegicus [2] = assay: Anticonvulsant activity in Wistar albino rat assessed as time of onset of subcutaneous pentylenetetrazole-induced clonic convulsion at 50 mg/kg, po administered 1 hr prior to pentylenetetrazole challenge measured for 300 secs (reference value: 83 +/- 4 secs); format: functional
Rattus norvegicus [3] = assay: Anticonvulsant activity in Wistar albino rat assessed as protection against maximum electric shock-induced hind limb tonic extension at 50 mg/kg, po administered 1 hr followed by maximum electric shock induction relative to control; format: functional, Hindlimb; summary of the method: as §1
Rattus norvegicus [4] = assay: Anticonvulsant activity in Wistar albino rat assessed as protection against subcutaneous pentylenetetrazole-induced mortality at 50 mg/kg, po administered 1 hr prior to pentylenetetrazole challenge measured for 300 secs relative to control; format: functional
Summary of the method: (§2)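 Male Wistar albino rats, six per group. Test agents were given orally as suspensions in 0.5% sodium carboxymethylcellulose; the reference was given i.p.; the vehicle group served as control. Pentylenetetrazole 80 mg/kg was given s.c. 1 h later. Onset of clonic convulsions and protection against mortality were recorded, with a 300 sec maximum latency. Mean±SEM; one-way ANOVA with Dunnett's test.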

[5] = tested on: Radical scavenging activity; assay: Antioxidant activity assessed as DPPH free radical scavenging activity under dark condition after 30 mins; format: functional
Summary of the method: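 Test compound in ethanol (10, 50, 100, 250, 500 μg/ml solutions) was added to 0.004% DPPH in methanol. The mixture was kept in the dark for 30 min and absorbance was read at 517 nm. Percent radical inhibition was calculated, with ascorbic acid as reference, and IC50 was derived.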

Mus musculus = assay: Antinociceptive activity in Swiss albino mouse assessed as reduction of capsaicin-induced flinching at 10 mg/kg, po administered 1 hr followed by capsaicin challenge; format: functional; set-up: scale not given: the % may be the effect or the level left
Summary of the method: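 Male Swiss mice (18-22 g), six per group, were dosed by oral gavage with compound in 0.5% sodium carboxymethylcellulose. One hour later, capsaicin (1 nmol/paw, 20 μl) was injected intraplantar into the right hind paw. Flinches of the injected paw were counted for 5 min. Values are mean±SEM; ANOVA with Dunnett's test vs vehicle control.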

Rattus norvegicus [6] = assay: Anticonvulsant activity in Wistar albino rat assessed as time of onset of subcutaneous pentylenetetrazole-induced clonic convulsion at 5 mg/kg, ip administered 1 hr prior to pentylenetetrazole challenge measured for 300 secs (reference value: 83 +/- 4 secs); format: functional; summary of the method: as §2
Rattus norvegicus [7] = assay: Anticonvulsant activity in po dosed Wistar albino rat assessed as protection against subcutaneous pentylenetetrazole-induced mortality administered 1 hr prior to pentylenetetrazole challenge measured for 300 secs; format: functional, organism-based
Rattus norvegicus [8] = assay: Anticonvulsant activity in Wistar albino rat assessed as protection against subcutaneous pentylenetetrazole-induced mortality at 25 mg/kg, po administered 1 hr prior to pentylenetetrazole challenge measured for 300 secs relative to control; format: functional; summary of the method: as §2
Rattus norvegicus [9] = assay: Anticonvulsant activity in Wistar albino rat assessed as time of onset of subcutaneous pentylenetetrazole-induced clonic convulsion at 100 mg/kg, po administered 1 hr prior to pentylenetetrazole challenge measured for 300 secs (reference value: 83 +/- 3.8 secs); format: functional
Rattus norvegicus [10] = assay: Anticonvulsant activity in po dosed Wistar albino rat assessed as protection against maximum electric shock-induced hind limb tonic extension administered 1 hr followed by maximum electric shock induction; format: functional, organism-based; settings: Hindlimb; summary of the method: as §1
Rattus norvegicus [11] = assay: Anticonvulsant activity in po dosed Wistar albino rat assessed as inhibition of subcutaneous pentylenetetrazole-induced seizure administered 1 hr prior to pentylenetetrazole challenge measured for 300 secs; format: functional, organism-based
Rattus norvegicus [12] = assay: Anticonvulsant activity in Wistar albino rat assessed as protection against maximum electric shock-induced hind limb tonic extension at 100 mg/kg, po administered 1 hr followed by maximum electric shock induction relative to control; format: functional, Hindlimb; summary of the method: as §1
Rattus norvegicus [13] = assay: Anticonvulsant activity in Wistar albino rat assessed as protection against maximum electric shock-induced hind limb tonic extension at 25 mg/kg, po administered 1 hr followed by maximum electric shock induction relative to control; format: functional, Hindlimb; summary of the method: as §1
Rattus norvegicus [14] = assay: Anticonvulsant activity in Wistar albino rat assessed as protection against subcutaneous pentylenetetrazole-induced mortality at 100 mg/kg, po administered 1 hr prior to pentylenetetrazole challenge measured for 300 secs relative to control; format: functional; summary of the method: as §2
Rattus norvegicus [15] = assay: Anticonvulsant activity in Wistar albino rat assessed as time of onset of subcutaneous pentylenetetrazole-induced clonic convulsion at 25 mg/kg, po administered 1 hr prior to pentylenetetrazole challenge measured for 300 secs (reference value: 83 +/- 3.8 secs); format: functional
Rattus norvegicus [16] = assay: Anticonvulsant activity in Wistar albino rat assessed as protection against maximum electric shock-induced hind limb tonic extension at 30 mg/kg administered 1 hr followed by maximum electric shock induction relative to control; format: functional, Hindlimb
Summary of the method: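 Male Wistar albino rats, six per group, dosed orally as a suspension in 0.5% sodium carboxymethylcellulose, with a vehicle control group. One hour later, 150 mA for 0.2 sec was applied through corneal electrodes. Duration of hind limb tonic extension was recorded, and abolition or reduction of extension was scored against control. Mean±SEM; one-way ANOVA with Dunnett's test.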

Rattus norvegicus [17] = assay: Anticonvulsant activity in Wistar albino rat assessed as time of onset of subcutaneous pentylenetetrazole-induced clonic convulsion at 30 mg/kg administered 1 hr prior to pentylenetetrazole challenge measured for 300 secs (reference value: 83 +/- 4 secs); format: functional
Rattus norvegicus [18] = assay: Anticonvulsant activity in Wistar albino rat assessed as protection against subcutaneous pentylenetetrazole-induced mortality at 30 mg/kg administered 1 hr prior to pentylenetetrazole challenge measured for 300 secs relative to control; format: functional
Rattus norvegicus [19] = assay: Anticonvulsant activity in Wistar albino rat assessed as protection against maximum electric shock-induced hind limb tonic extension administered 1 hr followed by maximum electric shock induction; format: functional, organism-based; settings: Hindlimb; summary of the method: as §1

| SMILES | Time (Rattus norvegicus [2]) | Activity (Rattus norvegicus [3]) | Activity (Rattus norvegicus [4]) | IC50 [5] | further results |
| --- | --- | --- | --- | --- | --- |
| O=C1NC(=O)C(c2ccccc2)(c2ccccc2)N1 [PHENYTOIN] | – | – | – | – | Activity (Rattus norvegicus [1]): 69.8% |
| CCOC(=O)C1=C(C)N(c2ccccc2)C(C)=C(C(=O)OC)C1c1ccc2c(c1)OCO2 (stereo not given) | 221 s | 41.2% | 0% | 740 µg/mL (≈ 1700 µM) | – |
| CCOC(=O)C1=C(C)N(c2cccc([N+](=O)[O-])c2)C(C)=C(C(=O)OC)C1c1ccc2c(c1)OCO2 (stereo not given) | 136 s | 28.5% | 0% | 386 µg/mL (≈ 803 µM) | – |
| CCOC(=O)C1=C(C)N(c2ccc([N+](=O)[O-])cc2)C(C)=C(C(=O)OC)C1c1ccc2c(c1)OCO2 (stereo not given) | 225 s | 31.7% | 33.3% | 854 µg/mL (≈ 1780 µM) | Activity (Mus musculus): 4% |
| COC(=O)C1=C(C)N(c2ccccc2)C(C)=C(C(=O)OC)C1c1ccc2c(c1)OCO2 | 200 s | 41.2% | 0% | 542 µg/mL (≈ 1290 µM) | Activity (Mus musculus): 0% |
| O=C1O[C@H]([C@@H](O)CO)C(O)=C1O [ASCORBIC ACID] | – | – | – | 32 µg/mL (≈ 182 µM) | – |
| COC(=O)C1=C(C)N(c2cccc([N+](=O)[O-])c2)C(C)=C(C(=O)OC)C1c1ccc2c(c1)OCO2 | 138 s | 11.1% | 0% | 521 µg/mL (≈ 1120 µM) | – |
| CCOC(=O)C1=C(C)N(c2ccc([N+](=O)[O-])cc2)C(C)=C(C(=O)OCC)C1c1ccc2c(c1)OCO2 | 237 s | 46% | 66.6% | 597 µg/mL (≈ 1210 µM) | – |
| CCOC(=O)C1=C(C)N(c2ccccc2)C(C)=C(C(=O)OCC)C1c1ccc2c(c1)OCO2 | 275 s | 46% | 66.6% | 443 µg/mL (≈ 986 µM) | – |
| CN1C(=O)CN=C(c2ccccc2)c2cc(Cl)ccc21 [DIAZEPAM] | – | – | – | – | Time (Rattus norvegicus [6]): 262 s |
| CCOC(=O)C1=C(C)NC(C)=C(C(=O)OCC)C1c1ccc2c(c1)OCO2 | >300 s | 59% | 100% | 375 µg/mL (≈ 1000 µM) | Activity (Rattus norvegicus [7]): Dose-dependent effect; Activity (Rattus norvegicus [8]): 100%; Time (Rattus norvegicus [9]): >300 s; Activity (Rattus norvegicus [10]): Dose-dependent effect; inhibition (Rattus norvegicus [11]): Dose-dependent effect; Activity (Rattus norvegicus [12]): 72%; Activity (Rattus norvegicus [13]): 41.6%; Activity (Rattus norvegicus [14]): 0%; Activity (Mus musculus): 8%; Time (Rattus norvegicus [15]): 194 s |
| CCOC(=O)C1=C(C)N(c2ccccc2[N+](=O)[O-])C(C)=C(C(=O)OCC)C1c1ccc2c(c1)OCO2 | 293 s | 60.3% | 66.6% | 874 µg/mL (≈ 1770 µM) | – |
| COC(=O)C1=C(C)N(c2ccccc2[N+](=O)[O-])C(C)=C(C(=O)OC)C1c1ccc2c(c1)OCO2 | 174 s | 33.3% | 0% | 2354 µg/mL (≈ 5050 µM) | – |
| CCOC(=O)C1=C(C)NC(C)=C(C(=O)OC)C1c1ccc2c(c1)OCO2 (stereo not given) | 233 s | 28.5% | 33.3% | 467 µg/mL (≈ 1300 µM) | – |
| COC(=O)C1=C(C)N(c2ccc([N+](=O)[O-])cc2)C(C)=C(C(=O)OC)C1c1ccc2c(c1)OCO2 | 93 s | 7.9% | 0% | 1289 µg/mL (≈ 2760 µM) | – |
| COC(=O)C1=C(C)NC(C)=C(C(=O)OC)C1c1ccc2c(c1)OCO2 | 200 s | 27% | 0% | 604 µg/mL (≈ 1750 µM) | Activity (Mus musculus): 21% |
| COC(=O)C1=C(C)NC(C)=C(C(=O)OC)C1c1ccccc1[N+](=O)[O-] [NIFEDIPINE] | – | – | – | – | Activity (Rattus norvegicus [16]): 66.6%; Time (Rattus norvegicus [17]): 215 s; Activity (Rattus norvegicus [18]): 33.3% |
| CCOC(=O)C1=C(C)N(c2cccc([N+](=O)[O-])c2)C(C)=C(C(=O)OCC)C1c1ccc2c(c1)OCO2 | 250 s | 49.2% | 33.3% | 363 µg/mL (≈ 734 µM) | – |
| COC(=O)C1=C(C)NC(C)=C(C(=O)OC(C)C)C1c1cccc2nonc12 (stereo not given) | – | – | – | – | Activity (Rattus norvegicus [19]): Active |
| CCOC(=O)C1=C(C)N(c2ccccc2[N+](=O)[O-])C(C)=C(C(=O)OC)C1c1ccc2c(c1)OCO2 (stereo not given) | 251 s | 44.5% | 33.3% | 933 µg/mL (≈ 1940 µM) | – |
